# Test results published in ChEMBL document CHEMBL4038284, “Synthesis of novel quinoline-based 4,5-dihydro-1H-pyrazoles as potential anticancer, antifungal, antibacterial and antiprotozoal agents” (Eur J Med Chem, 2017).
# Active and inactive are the calls of the source. The rule behind the calls is not given here.
# Experiments:
# Staphylococcus aureus [1] = experiment: Antibacterial activity against methicillin-resistant Staphylococcus aureus ATCC 43300 after 24 hrs by resazurin dye based microdilution assay; format: functional; conditions: ATCC 43300, 24 h
# Method in brief: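 Broth microdilution in Mueller Hinton broth, inoculum 5 × 10^5 – 8 × 10^5. Compound stocks diluted in MHB with 5% DMSO and 0.1% Tween 80. Incubation 24 h at 35-37 °C. MIC is the lowest concentration with visible growth inhibition and/or by resazurin (1 mg/mL) read-out. Gentamicin as control. Run in duplicate, replicated at least three times.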
# Candida albicans [2] = experiment: Growth inhibition of Candida albicans ATCC 10231 at 62.5 ug/ml incubated for 48 hrs under dark condition by broth microdilution method relative to control; format: functional; conditions: ATCC 10231, 48 h, read-out: GI
# Method in brief: (§1)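 CLSI M27-A3 broth microdilution in RPMI-1640, DMSO ≤1%. Inoculum 1-5 × 10^3 CFU/mL. Incubated 48 h at 30 °C, dark. % inhibition = 100 − (OD405 test − sterility control)/(OD405 growth control − sterility control), with growth and sterility control wells. Triplicate.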
# SR = experiment: Growth inhibition of human SR cells at 10 uM incubated for 48 hrs by sulforhodamine B assay; format: functional, cell-based
# Method in brief: (§2)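 NCI-60 single-dose screen at 10 µM for 48 h. Cells were grown in RPMI-1640 with 5% FBS and 2 mM L-glutamine and preincubated 24 h before compound. Time-zero plates were TCA-fixed at compound addition. After exposure, cells were TCA-fixed, stained with SRB and read at 515 nm. Percentage growth was calculated against time-zero and untreated-control absorbances.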
# Cryptococcus neoformans [3] = experiment: Growth inhibition of Cryptococcus neoformans ATCC 32264 at 15.62 ug/ml incubated for 48 hrs under dark condition by broth microdilution method relative to control; format: functional; conditions: ATCC 32264, 48 h, read-out: GI; method in brief: as §1
# COLO 205 = experiment: Growth inhibition of human COLO205 cells at 10 uM incubated for 48 hrs by sulforhodamine B assay; format: functional, cell-based
# Method in brief: (§3)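 NCI 60-cell-line screen at a single 10 µM dose. Cells in RPMI-1640 with 5% FBS and 2 mM L-glutamine, pre-incubated 24 h, then treated for 48 h at 37 °C. TCA fixation, sulforhodamine B staining, absorbance at 515 nm. Percentage growth calculated against time-zero and untreated controls.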
# Leishmania panamensis = experiment: Antileshmanial activity against EpiR/GFP fused Leishmania panamensis MHOM/CO/87/UA140 intracellular amastigotes infected in human […] cells after 72 hrs by flow cytometric method; format: functional, cell-based; conditions: MHOM/CO/87/UA140, 72 h
# Method in brief: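 PMA-treated U-937 cells (3 × 10^5 cells/mL) infected with stationary-phase GFP L. panamensis promastigotes (15:1), 3 h at 34 °C, then washed. After 24 h, compounds added at 50, 12.5, 3.125 and 0.78 µg/mL for 72 h at 37 °C. EC50 by Probit; triplicate, two experiments.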
# 786-0 = experiment: Growth inhibition of human 786-0 cells at 10 uM incubated for 48 hrs by sulforhodamine B assay; format: functional, cell-based; method in brief: as §3
# SK-MEL-5 = experiment: Growth inhibition of human SK-MEL-5 cells at 10 uM incubated for 48 hrs by sulforhodamine B assay; format: functional, cell-based; method in brief: as §2
# Cryptococcus neoformans [4] = experiment: Growth inhibition of Cryptococcus neoformans ATCC 32264 at 125 ug/ml incubated for 48 hrs under dark condition by broth microdilution method relative to control; format: functional; conditions: ATCC 32264, 48 h, read-out: GI; method in brief: as §1
# Staphylococcus aureus [5] = experiment: Antibacterial activity against vancomycin-intermediate Staphylococcus aureus after 24 hrs by resazurin dye based microdilution assay; format: functional
# Method in brief: (§4)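 MIC taken as the lowest concentration giving visible inhibition and/or by resazurin (1 mg/mL). Gentamicin was the control. Run in duplicate, repeated at least three times.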
# PC-3 = experiment: Growth inhibition of human PC3 cells at 10 uM incubated for 48 hrs by sulforhodamine B assay; format: functional, cell-based
# Method in brief: (§5)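 NCI 60-line panel, single 10 μM dose. Cells were grown in RPMI-1640 with 5% FBS and 2 mM L-glutamine and pre-incubated 24 h before compound addition (DMSO stock). Exposure was 48 h at 37 °C, 5% CO2. Cells were fixed with cold TCA (10% final), stained with 0.4% SRB, bound dye dissolved in 10 mM Tris base, A515 read. Growth was taken relative to time-zero and untreated control plates.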
# BT-549 = experiment: Growth inhibition of human BT549 cells at 10 uM incubated for 48 hrs by sulforhodamine B assay; format: functional, cell-based; method in brief: as §3
# SNB-19 = experiment: Growth inhibition of human SNB19 cells at 10 uM incubated for 48 hrs by sulforhodamine B assay; format: functional, cell-based; method in brief: as §2
# SF-539 = experiment: Growth inhibition of human SF539 cells at 10 uM incubated for 48 hrs by sulforhodamine B assay; format: functional, cell-based; method in brief: as §5
# Candida albicans [6] = experiment: Growth inhibition of Candida albicans ATCC 10231 at 7.8 ug/ml incubated for 48 hrs under dark condition by broth microdilution method relative to control; format: functional; conditions: ATCC 10231, 48 h, read-out: GI; method in brief: as §1
# Cryptococcus neoformans [7] = experiment: Growth inhibition of Cryptococcus neoformans ATCC 32264 at 3.4 ug/ml incubated for 48 hrs under dark condition by broth microdilution method relative to control; format: functional; conditions: ATCC 32264, 48 h, read-out: GI
# Candida albicans [8] = experiment: Growth inhibition of Candida albicans ATCC 10231 at 31.25 ug/ml incubated for 48 hrs under dark condition by broth microdilution method relative to control; format: functional; conditions: ATCC 10231, 48 h, read-out: GI; method in brief: as §1
# A498 = experiment: Growth inhibition of human A498 cells at 10 uM incubated for 48 hrs by sulforhodamine B assay; format: functional, cell-based; method in brief: as §3
# Candida albicans [9] = experiment: Growth inhibition of Candida albicans ATCC 10231 at 250 ug/ml incubated for 48 hrs under dark condition by broth microdilution method relative to control; format: functional; conditions: ATCC 10231, 48 h, read-out: GI; method in brief: as §1
# CCRF-CEM = experiment: Growth inhibition of human CCRF-CEM cells at 10 uM incubated for 48 hrs by sulforhodamine B assay; format: functional, cell-based; method in brief: as §3
# RXF 393 = experiment: Growth inhibition of human RXF393 cells at 10 uM incubated for 48 hrs by sulforhodamine B assay; format: functional, cell-based; method in brief: as §5
# RPMI-8226 = experiment: Growth inhibition of human RPMI8226 cells at 10 uM incubated for 48 hrs by sulforhodamine B assay; format: functional, cell-based; method in brief: as §5
# HCC 2998 = experiment: Growth inhibition of human HCC2998 cells at 10 uM incubated for 48 hrs by sulforhodamine B assay; format: functional, cell-based; method in brief: as §3
# Candida albicans [10] = experiment: Antifungal activity against Candida albicans ATCC 10231 incubated for 48 hrs under dark condition by broth microdilution method; format: functional; conditions: ATCC 10231, 48 h
# Method in brief: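 CLSI M27-A3 broth microdilution in RPMI-1640, DMSO ≤1%, compounds at 250-0.98 µg/mL final. Inoculum 1-5 × 10^3 CFU/mL. Incubated 48 h at 30 °C in a moist dark chamber, read at OD405. MIC80 and MIC50 taken from % inhibition dose-response curves (mean ± SEM, triplicate). Amphotericin B was the positive control.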
# NCI/ADR-RES = experiment: Growth inhibition of human NCI/ADR-RES cells at 10 uM incubated for 48 hrs by sulforhodamine B assay; format: functional, cell-based; method in brief: as §5
# Klebsiella pneumoniae = experiment: Antibacterial activity against carbapenemase positive Klebsiella pneumoniae BAA 1705 after 24 hrs by resazurin dye based microdilution assay; format: functional; conditions: BAA 1705, 24 h; method in brief: as §4
# EKVX = experiment: Growth inhibition of human EKVX cells at 10 uM incubated for 48 hrs by sulforhodamine B assay; format: functional, cell-based; method in brief: as §3
smiles,measurement,setting,value
COc1ccc(C(=O)/C=C/c2cccc(Nc3ccnc4cc(Cl)ccc34)c2)cc1,MIC,Staphylococcus aureus [1],> 1000 µg/mL
same,inhibition of growth at 62.5 µg/mL,Candida albicans [2],41.1%
same,growth inhibition (GI),SR,Active
same,inhibition of growth at 15.62 µg/mL,Cryptococcus neoformans [3],5.01%
same,growth inhibition (GI),COLO 205,Active
same,EC50,Leishmania panamensis,2.65 µg/mL
same,growth inhibition (GI),786-0,Active
same,growth inhibition (GI),SK-MEL-5,Active
same,inhibition of growth at 125 µg/mL,Cryptococcus neoformans [4],34.4%
same,MIC,Staphylococcus aureus [5],> 1000 µg/mL
same,growth inhibition (GI),PC-3,Active
same,growth inhibition (GI),BT-549,Active
same,growth inhibition (GI),SNB-19,Active
same,growth inhibition (GI),SF-539,Active
same,inhibition of growth at 7.8 µg/mL,Candida albicans [6],12.5%
same,inhibition of growth at 3.4 µg/mL,Cryptococcus neoformans [7],0%
same,inhibition of growth at 31.25 µg/mL,Candida albicans [8],26.9%
same,growth inhibition (GI),A498,Active
same,inhibition of growth at 250 µg/mL,Candida albicans [9],59.6%
same,growth inhibition (GI),CCRF-CEM,Active
same,growth inhibition (GI),RXF 393,Active
same,growth inhibition (GI),RPMI-8226,Active
same,growth inhibition (GI),HCC 2998,Active
same,MIC50,Candida albicans [10],250 µg/mL
same,MIC80,Candida albicans [10],≥ 250 µg/mL
same,growth inhibition (GI),NCI/ADR-RES,Active
same,MIC,Klebsiella pneumoniae,> 1000 µg/mL
same,growth inhibition (GI),EKVX,Active
